# ChEMBL document CHEMBL1146783, “Conformationally restricted analogs of deoxynegamycin” (Bioorg Med Chem Lett, 2004)
# Tests used:
# Assay type in all cases: functional
# [1] = tested on: Escherichia coli; experiment: Minimum inhibitory concentration (MIC) against Escherichia coli ATCC 25922
# Method in brief: (§1)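 Broth microdilution in Mueller–Hinton broth supplemented with 50% human serum; inoculum 5 × 10⁵ cfu/mL.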
# [2] = tested on: Escherichia coli; experiment: Minimum inhibitory concentration (MIC) against Escherichia coli MG1655; method in brief: as §1
# [3] = tested on: Escherichia coli; experiment: Minimum inhibitory concentration (MIC) against Escherichia coli MG1655 tolC; method in brief: as §1
# [4] = tested on: Enterobacter cloacae; experiment: Minimum inhibitory concentration (MIC) against Enterobacter cloacae ATCC 35030; method in brief: as §1
# [5] = tested on: Klebsiella pneumoniae; experiment: Minimum inhibitory concentration (MIC) against Klebsiella pneumoniae ATCC 13882; method in brief: as §1
# [6] = tested on: Pseudomonas aeruginosa; experiment: Minimum inhibitory concentration (MIC) against Pseudomonas aeruginosa PA01; method in brief: as §1
# [7] = tested on: Staphylococcus aureus; experiment: Minimum inhibitory concentration (MIC) against Staphylococcus aureus ATCC 25293; method in brief: as §1
# [8] = tested on: Escherichia coli; experiment: Minimum inhibitory concentration (MIC) against Escherichia coli ATCC 25922; Inactive; method in brief: as §1
# [9] = tested on: Escherichia coli; experiment: Minimum inhibitory concentration (MIC) against Escherichia coli MG1655; Inactive; method in brief: as §1
# [10] = tested on: Enterobacter cloacae; experiment: Minimum inhibitory concentration (MIC) against Enterobacter cloacae ATCC 35030; Inactive; method in brief: as §1
# [11] = tested on: Pseudomonas aeruginosa; experiment: Minimum inhibitory concentration (MIC) against Pseudomonas aeruginosa PA01; Inactive; method in brief: as §1
# [12] = tested on: Streptococcus pneumoniae; experiment: Minimum inhibitory concentration (MIC) against Streptococcus pneumoniae 1005; Inactive; method in brief: as §1
# [13] = tested on: Staphylococcus aureus; experiment: Minimum inhibitory concentration (MIC) against Staphylococcus aureus […]; Inactive; method in brief: as §1
# [14] = tested on: Escherichia coli; experiment: Minimum inhibitory concentration (MIC) against Escherichia coli MG1655 tolC; Inactive; method in brief: as §1
# [15] = tested on: Klebsiella pneumoniae; experiment: Minimum inhibitory concentration (MIC) against Klebsiella pneumoniae ATCC 13882; Inactive; method in brief: as §1
# [16] = tested on: Streptococcus pneumoniae; experiment: Minimum inhibitory concentration (MIC) against Streptococcus pneumoniae 1005; method in brief: as §1
# [17] = species on record: Mus musculus; experiment: Compound was evaluated for its efficacy in an Escherichia coli murine septicemia model
# Method in brief: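 Mice infected intraperitoneally with about 1 × 10⁵ cfu of E. coli ATCC25922; compound given intravenously at 1 and 5 h post-infection.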
# [18] = Escherichia coli, ATCC 25922, read-out: MIC
# [19] = Escherichia coli, read-out: MIC
# [20] = Escherichia coli, MG1655, read-out: MIC
# [21] = Enterobacter cloacae, ATCC 35030, read-out: MIC
# [22] = Klebsiella pneumoniae, ATCC 13882, read-out: MIC
# [23] = Pseudomonas aeruginosa, read-out: MIC
# [24] = Staphylococcus aureus, ATCC 25293, read-out: MIC
SMILES,MIC [8],MIC [9],MIC [10],MIC [11],MIC [12],MIC [13],MIC [14],MIC [15],"MIC [1, 18]","MIC [2, 19]","MIC [3, 20]","MIC [4, 21]","MIC [5, 22]","MIC [6, 23]",MIC [16],"MIC [7, 24]",also measured
CN(CC(=O)O)NC(=O)C[C@H](N)C1CC1N (stereo in doubt; 35e1),,,,,,,,,,,,,,,,,MIC [1]: >128 µg/mL; MIC [2]: >128 µg/mL; MIC [3]: >128 µg/mL; MIC [4]: >128 µg/mL; MIC [5]: >128 µg/mL; MIC [6]: >128 µg/mL; MIC [7]: >128 µg/mL
CN(CC(=O)O)NC(=O)C[C@H](N)Cc1csc(CNC(=O)OC(C)(C)C)n1,> 256 µg/mL,> 256 µg/mL,> 256 µg/mL,> 256 µg/mL,> 256 µg/mL,> 256 µg/mL,> 256 µg/mL,> 256 µg/mL,,,,,,,,,
CN(CC(=O)O)NC(=O)CC(N)[C@H]1CC[C@@H](N)C1 (stereo partly specified),,,,,,,,,128 µg/mL,128 µg/mL,64 µg/mL,128 µg/mL,64 µg/mL,256 µg/mL,128 µg/mL,128 µg/mL,
CN(CC(=O)O)NC(=O)C[C@H](N)Cc1csc(N)n1,> 256 µg/mL,> 256 µg/mL,> 256 µg/mL,> 256 µg/mL,> 256 µg/mL,> 256 µg/mL,> 256 µg/mL,> 256 µg/mL,,,,,,,,,
CN(CC(=O)O)NC(=O)C[C@H](N)c1csc(CCNC(=O)OC(C)(C)C)n1,> 256 µg/mL,> 256 µg/mL,> 256 µg/mL,> 256 µg/mL,> 256 µg/mL,> 256 µg/mL,> 256 µg/mL,> 256 µg/mL,,,,,,,,,
CN(CC(=O)O)NC(=O)C[C@H](N)CC1CC1N (stereo partly specified),,,,,,,,,64 µg/mL,64 µg/mL,32 µg/mL,128 µg/mL,32 µg/mL,256 µg/mL,128 µg/mL,256 µg/mL,
CN(CC(=O)O)NC(=O)C[C@H](N)CCCN,,,,,,,,,16 µg/mL,8 µg/mL,4 µg/mL,4 µg/mL,8 µg/mL,64 µg/mL,64 µg/mL,64 µg/mL,ED50 [17]: 4.8 mg/kg
CN(CC(=O)O)NC(=O)C[C@H](N)c1csc(N)n1,> 256 µg/mL,> 256 µg/mL,> 256 µg/mL,> 256 µg/mL,> 256 µg/mL,> 256 µg/mL,> 256 µg/mL,> 256 µg/mL,,,,,,,,,
CN(CC(=O)O)NC(=O)C[C@H](N)/C=C(/F)CN,,,,,,,,,> 256 µg/mL,> 256 µg/mL,> 256 µg/mL,> 256 µg/mL,> 256 µg/mL,> 256 µg/mL,256 µg/mL,> 256 µg/mL,
CN(CC(=O)O)NC(=O)C[C@H](N)C1CC1N (stereo in doubt; 35e2),,,,,,,,,128 µg/mL,128 µg/mL,128 µg/mL,128 µg/mL,128 µg/mL,128 µg/mL,,128 µg/mL,
CN(CC(=O)O)NC(=O)C[C@H](N)C1CC1CN (stereo partly specified),,,,,,,,,> 128 µg/mL,> 128 µg/mL,> 128 µg/mL,> 128 µg/mL,> 128 µg/mL,> 128 µg/mL,,> 128 µg/mL,
CN(CC(=O)O)NC(=O)C[C@H](N)/C=C(\F)CN,,,,,,,,,> 256 µg/mL,> 256 µg/mL,> 256 µg/mL,> 256 µg/mL,> 256 µg/mL,> 256 µg/mL,256 µg/mL,> 256 µg/mL,
CN(CC(=O)O)NC(=O)C[C@H](N)/C=C/CN,,,,,,,,,> 256 µg/mL,> 256 µg/mL,> 256 µg/mL,> 256 µg/mL,> 256 µg/mL,> 256 µg/mL,256 µg/mL,> 256 µg/mL,
CN(CC(=O)O)NC(=O)CC1(N)CCC(N)CC1 (stereo unspecified),> 256 µg/mL,> 256 µg/mL,> 256 µg/mL,> 256 µg/mL,> 256 µg/mL,> 256 µg/mL,> 256 µg/mL,> 256 µg/mL,,,,,,,,,
CN(CC(=O)O)NC(=O)CC(N)C1CCC(N)CC1 (stereo unspecified),,,,,,,,,128 µg/mL,64 µg/mL,32 µg/mL,128 µg/mL,32 µg/mL,256 µg/mL,128 µg/mL,128 µg/mL,
CN(CC(=O)O)NC(=O)C[C@H](N)c1csc(CNC(=O)OC(C)(C)C)n1,> 256 µg/mL,> 256 µg/mL,> 256 µg/mL,> 256 µg/mL,> 256 µg/mL,> 256 µg/mL,> 256 µg/mL,> 256 µg/mL,,,,,,,,,
CN(CC(=O)O)NC(=O)CC(N)C1CCCC(N)C1 (stereo unspecified),,,,,,,,,256 µg/mL,128 µg/mL,64 µg/mL,256 µg/mL,64 µg/mL,> 256 µg/mL,128 µg/mL,256 µg/mL,
CN(CC(=O)O)NC(=O)C[C@H](N)Cc1csc(CCNC(=O)OC(C)(C)C)n1,> 256 µg/mL,> 256 µg/mL,> 256 µg/mL,> 256 µg/mL,> 256 µg/mL,> 256 µg/mL,> 256 µg/mL,> 256 µg/mL,,,,,,,,,
CN(CC(=O)O)NC(=O)C[C@H](N)C1CCCNC1 (stereo partly specified),,,,,,,,,> 128 µg/mL,> 128 µg/mL,> 128 µg/mL,> 128 µg/mL,> 128 µg/mL,> 128 µg/mL,> 128 µg/mL,> 128 µg/mL,
CN(CC(=O)O)NC(=O)C[C@H](N)C[C@@H](O)CN [NEGAMYCIN],,,,,,,,,,,,,,,,,ED50 [17]: 5.1 mg/kg
